Measurements taken from article PMC7135742 (Nature biomedical engineering, 2020).

What was measured:
pANXA2 in 4T1 cells = test: Western blot of pANXA2 levels after insulin / PP2 treatment; assay type: cell-based, murine; conditions: 100 nM insulin 4 h, PP2 co-administration
Summary of the method: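 4T1 murine breast cancer cells serum-starved overnight, then treated with 100 nM insulin for 4 h or with PP2, following the same protocol as the insulin imaging study. Cells lysed by ultrasonic homogenisation in RIPA buffer (10 mM Tris-HCl, pH 8.0), and lysates resolved by SDS-PAGE and immunoblotted for pANXA2.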

[1] = tested on: A549, MDA-MB-231, and 4T1; test: Cellular uptake by fluorescence microscopy, solid cancer cell lines; assay type: cell-based; conditions: 1 μM cypate, all cells
Summary of the method: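 Cells were grown in medium with 10% FBS and penicillin/streptomycin (37°C, 5% CO2), then seeded overnight on 8-chamber slides. Compound stock was made in 20% DMSO in PBS (pH 7.4) and diluted into medium to 1 µM final, then incubated at 37°C for several time points. SYTO 13 nuclear stain was added for 45 min at 37°C before epifluorescence or confocal imaging.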

LS301 = test: MST of LS301 with whole-cell lysate; conditions: reference: lysate of insulin-stimulated 4T1 cells; sites Y23
tumours = conditions: cited from earlier work
4T1 luc/GFP cells = test: In vitro blocking study of LS301 uptake; assay type: cell-based, murine; conditions: 24 h, LS301 1 µM, blocking agent 50 µM
[2] = molecular target: LS301 (cypate-cyclic(DCys-Gly-Arg-Asp-Ser-Pro-Cys)-Lys-OH); test: MST

Chain of ANXA2 (endogenous, 4T1 cells) (P07356 whole entry, looked up, change not shown): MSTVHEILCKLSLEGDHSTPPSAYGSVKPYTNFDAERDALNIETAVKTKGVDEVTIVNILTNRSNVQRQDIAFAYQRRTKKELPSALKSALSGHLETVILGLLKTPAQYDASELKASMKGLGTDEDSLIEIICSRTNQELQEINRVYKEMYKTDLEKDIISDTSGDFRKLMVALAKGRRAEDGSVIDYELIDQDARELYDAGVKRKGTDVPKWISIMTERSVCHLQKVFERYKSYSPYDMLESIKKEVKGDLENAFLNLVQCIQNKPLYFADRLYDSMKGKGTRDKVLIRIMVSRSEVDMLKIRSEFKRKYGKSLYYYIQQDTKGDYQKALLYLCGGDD

Compound: CC(C)(C)n1nc(-c2ccc(Cl)cc2)c2c(N)ncnc21 [PP2]
- effect on pANXA2 levels in 4T1 cells (pANXA2 in 4T1 cells): this effect was suppressed

Compound: CC1(C)C(/C=C/C=C/C=C/C=C2/N(CCC(=O)O)c3ccc4ccccc4c3C2(C)C)=[N+](CCC(=O)[O-])c2ccc3ccccc3c21 [cypate]
- cellular retention of cypate alone [1]: only transient retention in all cells

Compound: ANXA2 (endogenous, 4T1 cells) (from UniProt P07356) lysate of PP2-treated 4T1 cells
- KD (LS301): weaker; reference 0.017 ± 0.004 nM

Compound: Cypate-GRDSPK
- retention of Cypate-GRDSPK in tumours (tumours): the retention was transient

Compound: LCKLSL
- blocking of LS301 binding and internalization in cells (4T1 luc/GFP cells): inhibited the binding and internalization of LS301 in cells

Compound: Purified ANXA2 protein (Annexin A2) (from UniProt P07355 1-339) (natural protein)
- Kd [2]: 0.389 nM

Compound: Purified pANXA2 protein (Annexin A2 phosphorylated at tyrosine 23) (from UniProt P07355 1-339) (natural protein)
- Kd [2]: 0.075 nM

Compound: insulin: stimulates tyrosine-23 phosphorylation of ANXA2
- effect on pANXA2 levels in 4T1 cells (pANXA2 in 4T1 cells): increased levels of pANXA2 relative to unstimulated cells
